# Experimental data as given in ChEMBL document CHEMBL1122509, “(1,3-Dialkyl-5-amino-1H-pyrazol-4-yl)arylmethanones. A series of novel central nervous system depressants” (1984).
# Tests used:
# Mus musculus [1] = test: Compound was evaluated for the inhibition of Locomotion-Screen falloff test, at dose (mg/Kg) = 30; 31-59%; type: functional
# Method in brief: (§1)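 Unfasted male Swiss–Webster mice, 20–30 g, nine per dose in three groups of three, received 10, 30 or 100 mg/kg ip as parent compound in 0.2% methocel, 1 h before testing; controls got methocel. Screen test: percent of mice falling from a screen inverted 180° during 60 s. Then locomotion was read by actophotometer over 1 h as percent inhibition versus vehicle. Graded bands: 60–100% = A.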
# Mus musculus [2] = test: Compound was evaluated for the inhibition of Locomotion-Screen falloff test, at dose (mg/Kg) = 10; 0-30%; type: functional; method in brief: as §1
# Rattus norvegicus = test: Evaluated for anticonvulsant activity to protect all rats tested, when administered subcutaneously; type: functional
# Mus musculus [3] = test: Compound was evaluated for the inhibition of Locomotion-Screen falloff test, at dose (mg/Kg) = 100; 60-100%; type: functional; method in brief: as §1
# Mus musculus [4] = species: Mus musculus; test: Central nervous system depressant activity; type: functional
# Method in brief: (§2)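 Male albino Webster mice, 20–26 g, groups of five, given ip doses of 250, 125, 63 mg/kg and lower until no effect was seen. Doses were calculated as active component and given in 0.9% saline or 100% propylene glycol. Observers scored motor activity, ataxia, depression, reflexes, posture, muscle tone and responses to noise, touch, restraint and transfer over 15–60 min. Survivors were held 24 h for a provisional acute toxicity level.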
# Mus musculus [5] = test: Compound was evaluated for the inhibition of Locomotion-Screen falloff test, at dose (mg/Kg) = 30; 0-30%; type: functional; method in brief: as §1
# Mus musculus [6] = test: Compound was evaluated for the inhibition of Locomotion-Screen falloff test, at dose (mg/Kg) = 100; 31-59%; type: functional; method in brief: as §1
# Mus musculus [7] = test: Compound was evaluated for the inhibition of Locomotion-Screen falloff test, at dose (mg/Kg) = 10; 31-59%; type: functional; method in brief: as §1
# Mus musculus [8] = test: Compound was evaluated for the inhibition of Locomotion-Screen falloff test, at dose (mg/Kg) = 30; 60-100%; type: functional; method in brief: as §1
# Mus musculus [9] = test: Compound was evaluated for central nervous system depressant activity at 250 mg/kg; c=Quiet at 250 mg/kg; type: functional, organism-based; method in brief: as §2
# Mus musculus [10] = test: Compound was evaluated for the inhibition of Locomotion-Screen falloff test by ip route; type: functional; method in brief: as §1
# Mus musculus [11] = test: Compound was evaluated for the inhibition of Locomotion-Screen falloff test, at dose (mg/Kg) = 10; 60-100%; type: functional; method in brief: as §1
# Mus musculus [12] = test: Compound was evaluated for the inhibition of Locomotion-Screen falloff test, at dose (mg/Kg) = 10; type: functional
# Method in brief: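 Swiss-Webster male mice (20–30 g, unfasted), 9 per dose in three groups of three; 10 mg/kg ip in 0.2% methocel, dosed as parent compound, 1 h before testing; methocel-injected controls. Inverted wire screen (180° rotation, 60 s) scored as percent falling off. Then actophotometer counts over 1 h give percent inhibition versus vehicle; graded A = 60–100%.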
structure (smiles),measurement,setting,value
Cc1nn(C)c(N)c1C(=O)c1ccccc1C(F)(F)F,Inhibition,Mus musculus [1],31%
same,Inhibition,Mus musculus [2],0%
same,Activity,Rattus norvegicus,250 mg/kg
same,Inhibition,Mus musculus [3],60%
same,Activity,Mus musculus [4],125 mg/kg
Cc1nn(-c2ccccc2)c(N)c1C(=O)c1ccccc1Cl,Activity,Mus musculus [4],250 mg/kg
Cc1nn(C)c(N)c1C(=O)c1cccc(C(F)(F)F)c1,Inhibition,Mus musculus [2],0%
same,Activity,Rattus norvegicus,125 mg/kg
same,Inhibition,Mus musculus [5],0%
same,Inhibition,Mus musculus [6],31%
same,Activity,Mus musculus [4],4 mg/kg
Cc1nn(C(C)C)c(N)c1C(=O)c1ccccc1Cl,Activity,Rattus norvegicus,500 mg/kg
same,Activity,Mus musculus [4],63 mg/kg
COc1cccc(C(=O)c2c(C)nn(C)c2N)c1Cl,Activity,Rattus norvegicus,250 mg/kg
same,Activity,Mus musculus [4],32 mg/kg
CCCn1nc(C)c(C(=O)c2cccc(OC)c2Cl)c1N,Activity,Rattus norvegicus,63 mg/kg
same,Activity,Mus musculus [4],16 mg/kg
CCc1nn(C)c(N)c1C(=O)c1ccccc1,Activity,Rattus norvegicus,250 mg/kg
same,Inhibition,Mus musculus [7],31%
same,Inhibition,Mus musculus [8],60%
same,Inhibition,Mus musculus [6],31%
same,Activity,Mus musculus [4],16 mg/kg
CCCn1nc(C)c(C(=O)c2ccccc2C(F)(F)F)c1N,Activity,Rattus norvegicus,63 mg/kg
same,Activity,Mus musculus [4],8 mg/kg
Cc1ccccc1C(=O)c1c(C)nn(C)c1N,Activity,Rattus norvegicus,125 mg/kg
same,Inhibition,Mus musculus [7],31%
same,Inhibition,Mus musculus [5],0%
same,Inhibition,Mus musculus [3],60%
same,Activity,Mus musculus [4],32 mg/kg
Cc1nn(C)c(N)c1C(=O)c1ccccc1,Inhibition,Mus musculus [1],31%
same,Inhibition,Mus musculus [2],0%
same,Activity,Rattus norvegicus,500 mg/kg
same,Inhibition,Mus musculus [3],60%
same,Activity,Mus musculus [4],63 mg/kg
Cc1nn(C)c(N)c1C(=O)c1ccsc1,Activity,Mus musculus [4],16 mg/kg
CCCCn1nc(C)c(C(=O)c2ccccc2Cl)c1N,Activity,Rattus norvegicus,125 mg/kg
same,Activity,Mus musculus [4],8 mg/kg
Cc1nn(C2CCCCC2)c(N)c1C(=O)c1ccccc1Cl,Activity,Mus musculus [9],Quiet at 250mg/kg
CCCn1nc(C)c(C(=O)c2ccccc2OC)c1N,Activity,Rattus norvegicus,125 mg/kg
same,Activity,Mus musculus [4],16 mg/kg
Cc1nn(C)c(N)c1C(=O)c1ccccc1Cl,Inhibition,Mus musculus [2],0%
same,Activity,Rattus norvegicus,125 mg/kg
same,Inhibition,Mus musculus [5],0%
same,Inhibition,Mus musculus [3],60%
same,Activity,Mus musculus [4],63 mg/kg
Cc1nn(C)c(N)c1C(=O)c1ccccc1Br,Activity,Rattus norvegicus,125 mg/kg
same,Inhibition,Mus musculus [7],31%
same,Inhibition,Mus musculus [5],0%
same,Inhibition,Mus musculus [6],31%
same,Activity,Mus musculus [4],63 mg/kg
CC(C)c1nn(C)c(N)c1C(=O)c1ccccc1Cl,Activity,Mus musculus [4],63 mg/kg
Cc1nn(C)c(N)c1C(=O)c1cccs1,Inhibition,Mus musculus [2],0%
same,Inhibition,Mus musculus [8],60%
same,Inhibition,Mus musculus [3],60%
same,Activity,Mus musculus [4],8 mg/kg
same,ED50,Mus musculus [10],34.2 mg/kg
CCCc1nn(C)c(N)c1C(=O)c1ccccc1Cl,Activity,Rattus norvegicus,125 mg/kg
same,Activity,Mus musculus [4],32 mg/kg
Cc1nn(C)c(N)c1C(=O)c1cccc(Cl)c1,Inhibition,Mus musculus [2],0%
same,Activity,Rattus norvegicus,63 mg/kg
same,Inhibition,Mus musculus [5],0%
same,Inhibition,Mus musculus [6],31%
same,Activity,Mus musculus [4],125 mg/kg
CCCn1nc(C)c(C(=O)c2cccs2)c1N,Activity,Rattus norvegicus,125 mg/kg
same,Activity,Mus musculus [4],250 mg/kg
CCCn1nc(C)c(C(=O)c2ccccc2Br)c1N,Activity,Rattus norvegicus,32 mg/kg
same,Activity,Mus musculus [4],8 mg/kg
COc1ccccc1C(=O)c1c(C)nn(C)c1N,Inhibition,Mus musculus [1],31%
same,Inhibition,Mus musculus [2],0%
same,Activity,Rattus norvegicus,125 mg/kg
same,Inhibition,Mus musculus [6],31%
same,Activity,Mus musculus [4],32 mg/kg
Cc1nn(C)c(N)c1C(=O)c1ccc(Cl)cc1,Inhibition,Mus musculus [2],0%
same,Activity,Rattus norvegicus,125 mg/kg
same,Inhibition,Mus musculus [5],0%
same,Inhibition,Mus musculus [3],60%
same,Activity,Mus musculus [4],125 mg/kg
CSc1ccc2c(c1)N(CCC1CCCCN1C)c1ccccc1S2 (configuration not stated) [THIORIDAZINE],Inhibition,Mus musculus [11],60%
same,ED50,Mus musculus [10],2.9 mg/kg
CCn1nc(C)c(C(=O)c2ccccc2Cl)c1N,Activity,Rattus norvegicus,16 mg/kg
same,Activity,Mus musculus [4],32 mg/kg
CCc1nn(C)c(N)c1C(=O)c1ccccc1Cl,Activity,Rattus norvegicus,500 mg/kg
same,Activity,Mus musculus [4],63 mg/kg
CCc1nn(C)c(N)c1C(=O)c1cccc(F)c1,Activity,Rattus norvegicus,500 mg/kg
same,Activity,Mus musculus [4],63 mg/kg
Cc1nn(C)c(N)c1C(=O)c1ccccc1F,Inhibition,Mus musculus [11],60%
same,Activity,Rattus norvegicus,250 mg/kg
same,Inhibition,Mus musculus [8],60%
same,Activity,Mus musculus [4],32 mg/kg
same,ED50,Mus musculus [10],9.4 mg/kg
CCCn1nc(C)c(C(=O)c2ccccc2Cl)c1N,Activity,Rattus norvegicus,32 mg/kg
same,Activity,Mus musculus [4],8 mg/kg
CCCCn1nc(C)c(C(=O)c2cccc(Cl)c2)c1N,Activity,Rattus norvegicus,500 mg/kg
same,Activity,Mus musculus [4],32 mg/kg
CCCCc1nn(C)c(N)c1C(=O)c1ccccc1Cl,Activity,Rattus norvegicus,125 mg/kg
O=c1[nH]c2ccccc2n1C1CCN(CCCC(c2ccc(F)cc2)c2ccc(F)cc2)CC1 [PIMOZIDE],Inhibition,Mus musculus [11],60%
same,ED50,Mus musculus [12],5.9 mg/kg
Cn1nc(-c2ccccc2)c(C(=O)c2ccccc2Cl)c1N,Activity,Mus musculus [4],250 mg/kg
CCc1nn(C)c(N)c1C(=O)c1ccccc1F,Inhibition,Mus musculus [2],0%
same,Activity,Rattus norvegicus,250 mg/kg
same,Inhibition,Mus musculus [5],0%
same,Inhibition,Mus musculus [6],31%
same,Activity,Mus musculus [4],32 mg/kg
CCCn1nc(C)c(C(=O)c2ccc(Cl)cc2)c1N,Activity,Rattus norvegicus,32 mg/kg
same,Activity,Mus musculus [4],16 mg/kg
CCCn1nc(C)c(C(=O)c2ccccc2C)c1N,Activity,Rattus norvegicus,63 mg/kg
same,Activity,Mus musculus [4],16 mg/kg
